What was measured:
[1] = tested on: MDA-MB-231; assay: Growth inhibition of human MDA-MB-231 cells after 72 hrs by luminescence assay; format: functional, cell-based; conditions: MDA-MB-231, 72 h
In short: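 MDA-MB-231 cells grown in RPMI 1640 with 5% FBS, 2 mM glutamine and antibiotics at 37 °C, 5% CO2. Cells were harvested at 70–90% confluence, used only if viability >95%, and seeded at 5000 cells/well. Dosing followed 18–24 h later, with final DMSO 0.1%. Viability was read after 72 h by CellTiter-Glo luminescence. IC50 came from eight concentrations in quadruplicate, fitted to a four-parameter logistic.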

[2] = biological target: T1, cGMP-specific 3',5'-cyclic phosphodiesterase (Homo sapiens, UniProt O76074); assay: Inhibition of human recombinant PDE5 after 30 mins by fluorescence polarization assay
In short: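 Recombinant human PDE5A at 12.5 units/mL was preincubated 30 min with compound or vehicle. Then 50 nM TAMRA-cGMP was added and the mix incubated 1.5 h at 30 °C. IMAP binding reagent was added for 30 min at 30 °C and fluorescence polarization read. IC50 came from a 10-concentration series in quadruplicate, fitted to a four-parameter logistic.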

[3] = biological target: T1, cGMP-specific 3',5'-cyclic phosphodiesterase; assay: Inhibition of human recombinant PDE5 at 10 uM after 30 mins by fluorescence polarization assay
[4] = tested on: MDA-MB-231; assay: Growth inhibition of human MDA-MB-231 cells at 10 uM after 72 hrs by luminescence assay; format: functional; conditions: MDA-MB-231, 72 h
[5] = biological target: T1, cGMP-specific 3',5'-cyclic phosphodiesterase; assay: Inhibition of human recombinant PDE5A-mediated hydrolysis of cGMP after 30 mins by fluorescence polarization assay
[6] = biological target: T2, Dual 3',5'-cyclic-AMP and -GMP phosphodiesterase 11A (Homo sapiens, UniProt Q9HCR9); assay: Inhibition of human recombinant PDE11A-mediated hydrolysis of cGMP after 30 mins by fluorescence polarization assay
T2 sequence (Q9HCR9 whole entry): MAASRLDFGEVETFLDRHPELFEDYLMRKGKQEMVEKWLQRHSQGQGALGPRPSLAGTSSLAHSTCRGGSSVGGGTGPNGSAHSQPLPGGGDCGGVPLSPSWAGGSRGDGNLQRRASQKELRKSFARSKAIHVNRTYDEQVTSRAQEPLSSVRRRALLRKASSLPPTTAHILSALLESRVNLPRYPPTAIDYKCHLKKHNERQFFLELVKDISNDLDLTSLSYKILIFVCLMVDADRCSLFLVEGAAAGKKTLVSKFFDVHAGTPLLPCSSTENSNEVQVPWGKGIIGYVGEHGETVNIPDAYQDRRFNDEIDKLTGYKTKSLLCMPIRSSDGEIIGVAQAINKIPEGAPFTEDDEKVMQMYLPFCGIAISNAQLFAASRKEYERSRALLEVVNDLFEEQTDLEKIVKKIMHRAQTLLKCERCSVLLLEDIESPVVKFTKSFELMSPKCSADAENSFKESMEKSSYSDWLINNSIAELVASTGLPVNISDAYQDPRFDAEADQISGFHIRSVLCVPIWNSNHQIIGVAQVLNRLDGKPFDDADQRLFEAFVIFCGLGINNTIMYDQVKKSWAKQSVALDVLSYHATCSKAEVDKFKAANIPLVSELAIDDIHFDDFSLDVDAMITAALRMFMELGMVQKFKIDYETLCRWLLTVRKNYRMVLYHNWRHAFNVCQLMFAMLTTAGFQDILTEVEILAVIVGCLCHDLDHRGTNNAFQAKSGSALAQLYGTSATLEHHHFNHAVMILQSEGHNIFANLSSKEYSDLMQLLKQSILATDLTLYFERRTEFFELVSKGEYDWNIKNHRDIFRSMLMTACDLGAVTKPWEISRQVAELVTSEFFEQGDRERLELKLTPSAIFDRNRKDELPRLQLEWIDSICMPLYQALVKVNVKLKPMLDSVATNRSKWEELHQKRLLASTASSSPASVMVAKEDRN
In short: (§1)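 Recombinant human enzyme levels were PDE3B 10 units/mL, PDE4B 400 units/mL and PDE11A 50 units/mL. Enzyme was preincubated with compound or vehicle for 30 min. Substrate was then added: 50 nM TAMRA-cGMP and/or 50 nM fluorescein-cAMP. Fluorescence polarization was read. IC50 came from a 10-concentration series in quadruplicate, fitted to a four-parameter logistic.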

[7] = biological target: 3',5'-cyclic-AMP phosphodiesterase 4B (Homo sapiens, UniProt Q07343); assay: Inhibition of human recombinant PDE4B-mediated hydrolysis of cAMP after 30 mins by fluorescence polarization assay; in short: as §1
Chain of 3',5'-cyclic-AMP phosphodiesterase 4B (Q07343 whole entry): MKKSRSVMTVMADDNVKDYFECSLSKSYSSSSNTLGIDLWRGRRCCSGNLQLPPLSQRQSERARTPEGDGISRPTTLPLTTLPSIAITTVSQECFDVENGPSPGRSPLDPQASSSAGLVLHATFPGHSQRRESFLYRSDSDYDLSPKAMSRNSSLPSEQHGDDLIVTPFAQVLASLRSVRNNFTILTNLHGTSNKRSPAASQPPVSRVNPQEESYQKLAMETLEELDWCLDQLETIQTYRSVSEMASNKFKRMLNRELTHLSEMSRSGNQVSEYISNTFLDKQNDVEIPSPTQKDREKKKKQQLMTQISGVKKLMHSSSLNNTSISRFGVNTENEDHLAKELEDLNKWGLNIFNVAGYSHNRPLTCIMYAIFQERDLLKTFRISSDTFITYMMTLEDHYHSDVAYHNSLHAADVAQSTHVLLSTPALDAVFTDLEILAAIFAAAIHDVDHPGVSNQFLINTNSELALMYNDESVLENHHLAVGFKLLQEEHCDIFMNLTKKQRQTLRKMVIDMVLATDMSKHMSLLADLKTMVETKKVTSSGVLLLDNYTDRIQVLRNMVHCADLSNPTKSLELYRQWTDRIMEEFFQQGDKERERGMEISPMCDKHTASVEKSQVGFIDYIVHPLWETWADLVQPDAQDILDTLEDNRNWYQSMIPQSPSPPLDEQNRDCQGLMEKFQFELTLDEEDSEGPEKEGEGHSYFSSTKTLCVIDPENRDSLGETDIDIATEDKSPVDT

[8] = biological target: T3, cGMP-inhibited 3',5'-cyclic phosphodiesterase 3B (Homo sapiens, UniProt Q13370); assay: Inhibition of human recombinant PDE3B-mediated hydrolysis of cAMP after 30 mins by fluorescence polarization assay
T3 sequence (Q13370 whole entry): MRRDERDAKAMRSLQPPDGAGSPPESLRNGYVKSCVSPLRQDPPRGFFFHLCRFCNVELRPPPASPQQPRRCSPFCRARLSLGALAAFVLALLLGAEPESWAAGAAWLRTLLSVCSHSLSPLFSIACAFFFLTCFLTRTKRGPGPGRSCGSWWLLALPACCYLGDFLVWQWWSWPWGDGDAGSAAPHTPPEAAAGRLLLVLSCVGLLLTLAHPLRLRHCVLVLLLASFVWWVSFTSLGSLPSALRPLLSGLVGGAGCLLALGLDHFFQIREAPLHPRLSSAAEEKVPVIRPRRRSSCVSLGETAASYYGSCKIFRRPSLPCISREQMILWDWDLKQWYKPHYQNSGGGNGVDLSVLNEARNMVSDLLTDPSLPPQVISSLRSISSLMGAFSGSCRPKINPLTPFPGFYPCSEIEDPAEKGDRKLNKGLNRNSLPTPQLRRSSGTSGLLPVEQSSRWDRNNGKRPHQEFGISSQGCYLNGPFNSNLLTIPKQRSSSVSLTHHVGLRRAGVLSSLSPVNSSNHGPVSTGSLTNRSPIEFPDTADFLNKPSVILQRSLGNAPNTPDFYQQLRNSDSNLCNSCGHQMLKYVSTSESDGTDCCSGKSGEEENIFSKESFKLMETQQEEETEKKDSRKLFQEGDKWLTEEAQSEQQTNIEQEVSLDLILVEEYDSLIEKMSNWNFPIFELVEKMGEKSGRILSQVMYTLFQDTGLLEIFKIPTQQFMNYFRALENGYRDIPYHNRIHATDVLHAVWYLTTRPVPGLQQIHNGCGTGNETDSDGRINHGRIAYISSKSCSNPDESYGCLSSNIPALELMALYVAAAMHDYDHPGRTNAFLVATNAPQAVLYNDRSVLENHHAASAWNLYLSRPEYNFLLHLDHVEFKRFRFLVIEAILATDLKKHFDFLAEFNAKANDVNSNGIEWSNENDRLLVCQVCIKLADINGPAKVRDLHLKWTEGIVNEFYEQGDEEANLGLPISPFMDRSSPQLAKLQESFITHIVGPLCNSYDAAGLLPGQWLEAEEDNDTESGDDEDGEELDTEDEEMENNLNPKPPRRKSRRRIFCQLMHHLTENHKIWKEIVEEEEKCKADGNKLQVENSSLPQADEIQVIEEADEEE
In short: as §1, with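 “fluorescein-cAMP. Reactions ran 1.5 h at 30 °C, followed by IMAP binding reagent for 30 min at 30 °C.” for “fluorescein-cAMP.”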

[9] = biological target: T2, Dual 3',5'-cyclic-AMP and -GMP phosphodiesterase 11A; assay: Inhibition of human recombinant PDE11A-mediated hydrolysis of cAMP after 30 mins by fluorescence polarization assay; in short: as §1
[10] = biological target: T3, cGMP-inhibited 3',5'-cyclic phosphodiesterase 3B; assay: Inhibition of human recombinant PDE3B-mediated hydrolysis of cGMP after 30 mins by fluorescence polarization assay
In short: as §1, with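 “fluorescein-cAMP. Reactions ran 1.5 h at 30 °C, followed by IMAP binding reagent for 30 min at 30 °C.” for “fluorescein-cAMP.”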

| SMILES | IC50 [1] | IC50 [2] | inhibition [3] | inhibition at 10 µM [4] | IC50 [5] | IC50 [6] | IC50 [7] | IC50 [8] | IC50 [9] | IC50 [10] |
| --- | --- | --- | --- | --- | --- | --- | --- | --- | --- | --- |
| CC(C)(C)N1C(=O)[C@H]2Cc3c([nH]c4ccccc34)[C@@H](c3ccc(Cl)c(Cl)c3)N2C1=O | 3250 nM | 1870 nM | 82% | 99% | – | – | – | – | – | – |
| COC(=O)[C@@H]1Cc2c([nH]c3ccccc23)[C@H](c2ccc(Cl)c(Cl)c2)N1 | 6980 nM | – | 18% | 62% | – | – | – | – | – | – |
| CCN1C(=O)[C@@H]2Cc3c([nH]c4ccccc34)[C@@H](c3ccc(Cl)cc3Cl)N2C1=O | 5370 nM | 7 nM | 95% | 68% | 7 nM | 1500 nM | 3600 nM | > 50000 nM | 13000 nM | > 50000 nM |
| CC(C)(C)N1C(=O)[C@@H]2Cc3c([nH]c4ccccc34)[C@H](c3ccc(Cl)c(Cl)c3)N2C1=O | 1430 nM | 2310 nM | 80% | 70% | – | – | – | – | – | – |
| COC(=O)[C@H]1Cc2c([nH]c3ccccc23)[C@@H](c2ccc(Cl)cc2Cl)N1C(=O)CCl | 560 nM | 2300 nM | 66% | – | – | – | – | – | – | – |
| CC(C)(C)N1CC(=O)N2[C@@H](c3ccc(Cl)cc3Cl)c3[nH]c4ccccc4c3C[C@H]2C1=O | 2590 nM | 1350 nM | 78% | – | – | – | – | – | – | – |
| CN1CC(=O)N2[C@H](c3ccc4c(c3)OCO4)c3[nH]c4ccccc4c3C[C@@H]2C1=O | – | – | – | – | – | – | – | > 50000 nM | – | > 50000 nM |
| CCN1C(=O)[C@@H]2Cc3c([nH]c4ccccc34)[C@H](c3ccc(Cl)c(Cl)c3)N2C1=O | 4780 nM | 8750 nM | – | – | – | – | – | – | – | – |
| CCN1C(=O)[C@H]2Cc3c([nH]c4ccccc34)[C@@H](c3ccc(Cl)cc3Cl)N2C1=O | – | 10 nM | 95% | 39% | 10 nM | 310 nM | 34000 nM | > 50000 nM | 2000 nM | > 50000 nM |
| CN1CC(=O)N2[C@@H](c3ccc(Cl)cc3Cl)c3[nH]c4ccccc4c3C[C@H]2C1=O | 7100 nM | 850 nM | 82% | 70% | – | – | – | – | – | – |
| COC(=O)[C@H]1Cc2c([nH]c3ccccc23)[C@H](c2ccc(Cl)cc2Cl)N1 | 6730 nM | – | 40% | 78% | – | – | – | – | – | – |
| CN1CC(=O)N2[C@@H](c3ccc(Cl)cc3Cl)c3[nH]c4ccccc4c3C[C@@H]2C1=O | 3260 nM | 1200 nM | 90% | 65% | – | – | – | – | – | – |
| CC(C)(C)N1CC(=O)N2[C@@H](c3ccc(Cl)cc3Cl)c3[nH]c4ccccc4c3C[C@@H]2C1=O | 2920 nM | 1260 nM | – | – | – | – | – | – | – | – |
| CC(C)(C)N1C(=O)[C@H]2Cc3c([nH]c4ccccc34)[C@H](c3ccc(Cl)cc3Cl)N2C1=O | 640 nM | 1480 nM | 73% | 65% | – | – | – | – | – | – |
| CC(C)(C)N1C(=O)[C@@H]2Cc3c([nH]c4ccccc34)[C@@H](c3ccc(Cl)cc3Cl)N2C1=O | 1260 nM | 70 nM | 95% | 69% | – | – | – | – | – | – |
| CCCCN1CC(=O)N2[C@@H](c3ccc(Cl)cc3Cl)c3[nH]c4ccccc4c3C[C@@H]2C1=O | 1200 nM | 1110 nM | 69% | 65% | – | – | – | – | – | – |
| COC(=O)[C@H]1Cc2c([nH]c3ccccc23)[C@H](c2ccc(Cl)c(Cl)c2)N1 | 4620 nM | – | 50% | 100% | – | – | – | – | – | – |
| CC(C)(C)N1C(=O)[C@H]2Cc3c([nH]c4ccccc34)[C@@H](c3ccc(Cl)cc3Cl)N2C1=O | 2260 nM | 590 nM | 80% | 68% | – | – | – | – | – | – |
| CCN1CC(=O)N2[C@H](c3ccc(Cl)cc3Cl)c3[nH]c4ccccc4c3C[C@@H]2C1=O | – | 2 nM | 91% | 30% | 2 nM | 11 nM | > 50000 nM | > 50000 nM | 104 nM | > 50000 nM |
| CCCCN1CC(=O)N2[C@@H](c3ccc(Cl)cc3Cl)c3[nH]c4ccccc4c3C[C@H]2C1=O | 3280 nM | 4460 nM | 78% | 82% | – | – | – | – | – | – |
| COC(=O)[C@H]1Cc2c([nH]c3ccccc23)[C@H](c2ccc(Cl)cc2Cl)N1C(=O)CCl | 70 nM | – | 25% | – | – | – | – | – | – | – |
| CCN1C(=O)[C@@H]2Cc3c([nH]c4ccccc34)[C@H](c3ccc(Cl)cc3Cl)N2C1=O | – | 850 nM | 85% | 29% | – | – | – | – | – | – |
| CCN1C(=O)[C@H]2Cc3c([nH]c4ccccc34)[C@H](c3ccc(Cl)cc3Cl)N2C1=O | – | 90 nM | 90% | 54% | – | – | – | – | – | – |
| COC(=O)[C@H]1Cc2c([nH]c3ccccc23)[C@@H](c2ccc(Cl)cc2Cl)N1 | – | 7200 nM | 65% | 29% | – | – | – | – | – | – |
| COC(=O)[C@@H]1Cc2c([nH]c3ccccc23)[C@@H](c2ccc(Cl)cc2Cl)N1C(=O)CCl | 1240 nM | – | 38% | 98% | – | – | – | – | – | – |
| CCN1CC(=O)N2[C@@H](c3ccc(Cl)cc3Cl)c3[nH]c4ccccc4c3C[C@@H]2C1=O | 1540 nM | 260 nM | 90% | 66% | – | – | – | – | – | – |

Reference: ChEMBL document CHEMBL1649422, “Synthesis and molecular modeling of novel tetrahydro-β-carboline derivatives with phosphodiesterase 5 inhibitory and anticancer properties” (J Med Chem, 2011)
